Source: article PMC4227816 (Journal of the American Chemical Society, 2014)
Structures can show the parent of a compound that is named as a salt.

System: HIV-1RF challenged T-lymphoblastic CEM-SS cells
Assay: XTT anti-HIV-1 cytopathicity assay in CEM-SS cells
Assay type: cell-based
Method in brief: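 CEM-SS cells grown in phenol red-free RPMI 1640 with 5% FBS, 2 mM L-glutamine and 50 μg/mL gentamicin. Washed log-phase cells seeded at 5 × 10^3 per well with serial dilutions of compound in DMSO. HIV-1RF diluted to give 80–90% cell kill at 6 days, with parallel uninfected wells for toxicity. Incubated 6 days at 37 °C, viability read by XTT, in triplicate.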

CC(=O)c1ccc2c(c1)N(CCCN(C)C)c1ccccc1S2 [Acepromazine maleate]
protective effect against HIV-1-induced cytopathicity (in words): not protective
